The values below come from ChEMBL document CHEMBL4513216, “Probing the Open Global Health Chemical Diversity Library for Multistage-Active Starting Points for Next-Generation Antimalarials” (ACS Infect Dis, 2020).

This data set in a line: Toxicity liver stage against HepG2, at 10uM. Format: cell-based. More on the design: test concentration 10 uM, cell line HepG2-A16-CD81EGFP. The following applies: human, HepG2-A16-CD81EGFP cells; read-out: INHIBITION
The essentials:
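Uninfected HepG2-A16-CD81EGFP cells, 3 × 10^3 per well, 1536-well, plated on prespotted compound at 10 μM final, parasite-free screening media added to match infected plates; puromycin 10 μM positive, DMSO 0.5% negative; run in parallel with 48 h PbLuc assay at 37 °C, 5% CO2; viability by CellTiter-Glo luminescence, normalized to controls.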
Turning to `COc1ccc(-c2cn3c(n2)CO[C@@H](CNCc2nccn2C)C3)cc1`, the cytotoxicity at 10 µM is -0.765%. To `O=S1(=O)c2cccnc2OC(COc2ccccc2)CN1CC1CC1` (stereo not drawn) belongs -3.24%; to `CCCN1CCc2nc(SCc3c(C)cc(C)cc3C)[nH]c(=O)c2C1`, -2.33%.

As for `O=C(CCc1ccccc1)N1C[C@H]2CCN[C@H]2C1`, the cytotoxicity at 10 µM was -4.22%. In the case of `O=C1N(Cc2ccncc2)CCC12CCCNC2` (stereo not drawn), the cytotoxicity at 10 µM worked out at 4.26%. To `CN1CCN(C(=O)c2cccn2C)Cc2cccnc21` belongs 5.73%; to `Cc1csc(NC(=O)C(C)Oc2ccc3c(c2)OCO3)n1` (stereo not drawn), 8.06%; to `CCn1cc(NC(=O)C2CCC(=O)N2Cc2ccc(C)o2)cn1` (stereo not drawn), -2.92%.

As to `Cc1cn[nH]c1C1COCCN1C(=O)c1ccc2[nH]nnc2c1` (stereo not drawn), the cytotoxicity at 10 µM worked out at 2.73%.

Regarding `CSc1nnc(C2CCN(C(=O)N3CCCC3)CC2)n1C`, the cytotoxicity at 10 µM is 2.11%.

As to `CCn1ccc2ccnc(CC3CN(C(=O)c4ccc(F)cc4)C3)c21`, the cytotoxicity at 10 µM is -3.3%. As for `CC(=O)N1CCN([C@@H]2CC[C@@H](NC(=O)c3cncc(C)c3)[C@H]2O)CC1`, the figure is 2.6%; as for `COc1ccc(Br)cc1SCCC(N)=O`, 7.72%. To `Cc1ccc(C(=O)Nc2cc(C(N)=O)ccc2CN(C)C)cc1Cl` belongs 18.5%; to `Cc1cc(CN(C)Cc2cnc3c(c2)c(C)nn3C)no1`, 0.995%. To `Cn1cc(S(=O)(=O)NCC(C)(O)c2ccsc2)cn1` (stereo not drawn) belongs 22.1%.

Take `COC(=O)c1ccc(CN2CCC(c3n[nH]c(C)n3)CC2)s1`: the cytotoxicity at 10 µM was -2.87%. To `CNC(=O)c1cccc(CN2CCC(N(C)Cc3nnc(C)o3)C2)c1` (stereo not drawn) belongs 8.75%; to `Cc1cnn(C2CCCN(C(=O)CN(C)c3cnccn3)C2)c1` (stereo not drawn), -8.73%. As for `Cc1cc(C(C)(O)CNC(=O)CCn2ccnc2C(C)C)c(C)o1` (stereo not drawn), the figure is 4.27%.

For the molecule `COc1ccc(Oc2ncccc2NC(=O)N2CC[C@H](O)C2)cc1`, the cytotoxicity at 10 µM amounted to 1.7%. As for `CC(C(=O)NC1(C#N)CCCCC1)N1CCc2c(ncn2C2CC2)C1` (stereo not drawn), the figure is 7.66%. To `Cc1cccc(NCCNc2ccc(C#N)cn2)n1` belongs 18%. To `CC1CN(c2ccc(NC(=O)Cn3cccn3)cc2)CCO1` (stereo not drawn) belongs 3.94%; to `CC(CNC(=O)N1CCS(=O)(=O)CC1)Cc1cccs1` (stereo not drawn), -9.47%. Consider `CSc1nsc(NC(=O)N2CCc3ccccc3C2)n1`, for which the cytotoxicity at 10 µM came to 11.3%. To `CCCc1ccc(S(=O)(=O)NC(=O)CCc2cscn2)cc1` belongs 1.12%. With `Cc1cc(C)n(CC2CCCN2C(=O)c2ccc3[nH]c(=O)[nH]c3c2)n1` (stereo not drawn), the cytotoxicity at 10 µM is 3.18%. As for `CS(=O)(=O)CCn1ccc(NC(=O)Cc2cccc(Cl)c2)n1`, the figure is -3.36%; as for `O=S(=O)(NCCN1CCOCC1)c1cncc(Cl)c1`, 2.77%; as for `CC(=O)c1c[nH]c(C(=O)N2CCN(C(C(N)=O)c3ccccc3)CC2)c1` (stereo not drawn), 8.61%. To `Cc1nc(C2(NCc3cc(C#N)ccc3F)CCCCC2)no1` belongs 9.68%; to `CNC(=O)N(Cc1c(F)cccc1F)C1CCCC1`, 8.23%; to `CC1CCN(c2ccnc3ccc(Br)cc23)CC1`, 15.4%. To `CC(C)CNC(=O)CNC(=O)NCC(O)c1ccc2ccccc2c1` (stereo not drawn) belongs -2.52%; to `N#Cc1cccc(S(=O)(=O)N2CC(CC(=O)O)c3ccccc32)c1` (stereo not drawn), -1.11%; to `CC(C(=O)N(C)Cc1nnc2n1CCC2)S(C)(=O)=O` (stereo not drawn), -6.56%. On to `CN1CCN(S(=O)(=O)c2cccnc2)c2cnccc21`, for which the cytotoxicity at 10 µM was -0.376%. To `CN(CC(=O)NC(Cc1ccccc1)C1CCCC1)S(C)(=O)=O` (stereo not drawn) belongs 15.1%; to `COC(=O)N1CCN(CCCc2nnnn2-c2ccccc2)CC1`, 14%; to `CC(C)(C)Oc1ccc(NCC(=O)NCc2ccco2)cc1`, 2.21%.

For `Cn1ncnc1NCc1ccccc1Cl`, the cytotoxicity at 10 µM was -8.04%. To `O=C(NCC1(O)CCOC1)c1ccccc1Cl` (stereo not drawn) belongs -40.3%; to `O=C(Nc1cccnn1)NC(CCCO)c1ccccc1` (stereo not drawn), -0.908%. To `Cc1cc(CCC(=O)N2CCC(O)CC2)ccc1Br` belongs -4.3%; to `COCCC(=O)N1CCC2(COCc3cnc(-c4ccccc4)nc32)C1` (stereo not drawn), 3.6%. As for `O=C(C1CCC1)N1CCn2c(COc3ncccn3)nnc2C1`, the figure is 3.09%; as for `CS(=O)(=O)N1CCc2[nH]cnc2C12CCN(C(=O)c1ccc[nH]1)CC2`, -1.42%; as for `Cc1ccc2nc(C)cc(C(=O)NCc3csc(N(C)C)n3)c2c1`, 1.21%. Consider `Cc1nc2c(c(N3CCCOCC3)n1)CCN(C(=O)N1CCCC1)CC2`, for which the cytotoxicity at 10 µM came out at 9.2%. To `COc1ccc(C(=O)N2CCC(c3nccn3C(C)C)CC2)cc1OC` belongs 1.52%. As to `Cc1cc(CNC(=O)C2CC(=O)N(CCN(C)C)C2)cc(C)n1` (stereo not drawn), the cytotoxicity at 10 µM is 3.05%. As for `CC(C)c1noc(C2CC(=O)N(CCN(C)C)C2)n1` (stereo not drawn), the figure is -8.25%; as for `CCCc1nnc(NCCc2noc(C3CC3)n2)o1`, 0.0902%; as for `CCCn1ccnc1CN1C[C@@H](CN2CCCN(C)CC2)[C@@H](CO)C1`, 2.81%. To `CN(C)C(=O)CN1CCC(c2nnc(Cn3cccn3)n2C2CC2)CC1` belongs -6.65%; to `COc1ccc(CCN2CCCC(CN(C)Cc3[nH]cnc3C)C2)cc1` (stereo not drawn), -11.7%. As for `Cc1nc(N(C)C)ncc1C(=O)N(Cc1ccncc1)CC1CCCO1` (stereo not drawn), the figure is -1.59%.

Turning to `Cc1cccnc1CC(C)N(C)Cc1cccs1` (stereo not drawn), the cytotoxicity at 10 µM was -12.4%.

Consider `Cc1ccc(C(=O)O)c(N2CC(C)(C)[C@@](C)(O)C2)n1`, for which the cytotoxicity at 10 µM was found to be 4.5%. To `CNc1cc(CCNC(=O)c2cccnc2)nc(-c2ccncc2)n1` belongs 1.52%. `CC(c1ccccc1Cl)N(C)Cc1nc2c(cnn2C)c(=O)[nH]1` (stereo not drawn): the cytotoxicity at 10 µM was -5.19%. As for `CCn1ccnc1CN1CCCN(C(=O)c2ccnn2C)CC1`, the figure is -5.39%; as for `Cc1cccc(NS(=O)(=O)c2cc(C(=O)O)oc2C)c1Cl`, -14.6%.

On to `Cc1nc(C)c(CC(=O)Nc2ncc(C)s2)c(=O)[nH]1`, for which the cytotoxicity at 10 µM was -5.49%. As for `CC(C)c1ncc2c(n1)CN(Cc1cccc(C#N)c1)CC2`, the figure is -9.03%; as for `Cn1cc(C2CCCN2Cc2csc(-c3ccsc3)n2)cn1` (stereo not drawn), -8.21%; as for `COc1ccc(CCN2CCCC2Cn2nc(C)nc2C)cc1` (stereo not drawn), -7.16%. For `O=C1CC2(CCNCC2)C(=O)N1Cc1ccc(F)cc1`, the cytotoxicity at 10 µM stood at 6.68%. As for `CN(C)CCCNCCC(c1ccccc1)C1CCOC(C)(C)C1` (stereo not drawn), the figure is -7.91%. As for `COCCN1CCC2(CC1)CC(NC(=O)C1CC1)c1ccccc1O2` (stereo not drawn), the figure is 1.67%. `CCCNCc1cn(Cc2ccccc2)nc1-c1cccnc1`: the cytotoxicity at 10 µM amounted to 5.13%. To `CNC(=O)[C@@H]1C[C@H]2CN(C(=O)c3ccco3)C[C@H]2N1C(C)C` belongs -1.84%.
